For 18 compounds, inhibition results are on record in ChEMBL document CHEMBL3108700, “Designing anti-inflammatory drugs from parasitic worms: a synthetic small molecule analogue of the Acanthocheilonema viteae product ES-62 prevents development of collagen-induced arthritis” (J Med Chem, 2013).

The target in experiment [1] is T1, Toll-like receptor 9 (Mus musculus) (UniProt Q9EQU3).
T1 sequence (whole entry): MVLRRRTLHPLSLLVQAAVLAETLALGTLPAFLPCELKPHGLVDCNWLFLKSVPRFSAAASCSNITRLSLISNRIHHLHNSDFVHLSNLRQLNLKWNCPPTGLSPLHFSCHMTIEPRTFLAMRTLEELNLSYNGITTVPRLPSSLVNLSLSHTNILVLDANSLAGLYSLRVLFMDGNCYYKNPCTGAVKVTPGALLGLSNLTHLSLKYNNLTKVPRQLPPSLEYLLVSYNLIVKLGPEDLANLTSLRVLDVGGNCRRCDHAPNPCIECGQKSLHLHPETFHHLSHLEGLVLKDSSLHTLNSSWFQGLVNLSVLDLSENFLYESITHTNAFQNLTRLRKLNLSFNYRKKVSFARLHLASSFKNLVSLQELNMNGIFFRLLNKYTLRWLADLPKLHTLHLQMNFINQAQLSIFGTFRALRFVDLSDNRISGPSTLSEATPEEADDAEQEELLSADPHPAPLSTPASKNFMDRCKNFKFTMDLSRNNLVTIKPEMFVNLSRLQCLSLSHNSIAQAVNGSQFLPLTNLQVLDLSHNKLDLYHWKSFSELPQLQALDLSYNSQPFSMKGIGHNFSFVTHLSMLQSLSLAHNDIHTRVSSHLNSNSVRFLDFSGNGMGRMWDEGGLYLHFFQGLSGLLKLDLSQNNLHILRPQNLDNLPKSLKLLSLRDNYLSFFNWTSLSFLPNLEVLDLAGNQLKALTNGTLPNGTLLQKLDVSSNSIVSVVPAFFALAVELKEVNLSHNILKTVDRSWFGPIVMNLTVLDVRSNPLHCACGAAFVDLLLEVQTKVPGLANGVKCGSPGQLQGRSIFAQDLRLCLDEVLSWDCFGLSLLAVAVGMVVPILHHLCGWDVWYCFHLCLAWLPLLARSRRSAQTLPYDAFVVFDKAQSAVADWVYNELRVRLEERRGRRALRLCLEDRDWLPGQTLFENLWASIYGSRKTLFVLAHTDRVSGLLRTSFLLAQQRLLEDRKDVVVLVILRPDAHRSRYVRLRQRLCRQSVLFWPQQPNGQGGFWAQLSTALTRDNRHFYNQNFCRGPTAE
In words: Inhibition of TLR9 in BALB/c mouse BMDM assessed as downregulation of CpG-stimulated IL-6 level at 5 ug/ml preincubated for 18 hrs followed by CpG challenge measured after 24 hrs by ELISA relative to control. In short, it runs like this:
(§1)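 BALB/c male bone marrow macrophages were differentiated 7 days with L929 supernatant (≥99% CD11b+/F4/80+). Cells were plated at 2 × 10^5/well in triplicate, rested overnight, and given compounds at 5 μg/mL for 18 h. They were then stimulated with 100 ng/mL S. minnesota LPS, 10 ng/mL Pam3CSK4 (BLP) or 0.01 μM CpG for 24 h. Supernatant IL-12p40 and IL-6 were measured by ELISA (sensitivity 16 pg/mL).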
(In general: ELISA stands for enzyme-linked immunosorbent assay.)

The target of experiment [2] is T1, Toll-like receptor 9 (Mus musculus). As to the kind of experiment: Inhibition of TLR9 in BALB/c mouse BMDM assessed as downregulation of CpG-stimulated IL-12p40 level at 5 ug/ml preincubated for 18 hrs followed by CpG challenge measured after 24 hrs by ELISA relative to control. In short, it runs like this:
as §1

Experiment [3] deals with T2, TLR2/TLR6 (Mus musculus) (UniProt Q9QUN7+Q9EPW9). As to the kind of experiment: Inhibition of TLR2/6 in BALB/c mouse BMDM assessed as downregulation of BLP-stimulated IL-6 level at 5 ug/ml preincubated for 18 hrs followed by BLP challenge measured after 24 hrs by ELISA relative to control. The experiment is classed as protein-complex assay. The method, boiled down: as §1

The target in experiment [4] is T2, TLR2/TLR6 (Mus musculus). In words: Inhibition of TLR2/6 in BALB/c mouse BMDM assessed as downregulation of BLP-stimulated IL-12p40 level at 5 ug/ml preincubated for 18 hrs followed by BLP challenge measured after 24 hrs by ELISA relative to control. In kind it is protein-complex assay. In short, it runs like this:
as §1

The target in experiment [5] is T3, Toll-like receptor 4 (Mus musculus) (UniProt Q9QUK6).
T3 sequence (whole entry): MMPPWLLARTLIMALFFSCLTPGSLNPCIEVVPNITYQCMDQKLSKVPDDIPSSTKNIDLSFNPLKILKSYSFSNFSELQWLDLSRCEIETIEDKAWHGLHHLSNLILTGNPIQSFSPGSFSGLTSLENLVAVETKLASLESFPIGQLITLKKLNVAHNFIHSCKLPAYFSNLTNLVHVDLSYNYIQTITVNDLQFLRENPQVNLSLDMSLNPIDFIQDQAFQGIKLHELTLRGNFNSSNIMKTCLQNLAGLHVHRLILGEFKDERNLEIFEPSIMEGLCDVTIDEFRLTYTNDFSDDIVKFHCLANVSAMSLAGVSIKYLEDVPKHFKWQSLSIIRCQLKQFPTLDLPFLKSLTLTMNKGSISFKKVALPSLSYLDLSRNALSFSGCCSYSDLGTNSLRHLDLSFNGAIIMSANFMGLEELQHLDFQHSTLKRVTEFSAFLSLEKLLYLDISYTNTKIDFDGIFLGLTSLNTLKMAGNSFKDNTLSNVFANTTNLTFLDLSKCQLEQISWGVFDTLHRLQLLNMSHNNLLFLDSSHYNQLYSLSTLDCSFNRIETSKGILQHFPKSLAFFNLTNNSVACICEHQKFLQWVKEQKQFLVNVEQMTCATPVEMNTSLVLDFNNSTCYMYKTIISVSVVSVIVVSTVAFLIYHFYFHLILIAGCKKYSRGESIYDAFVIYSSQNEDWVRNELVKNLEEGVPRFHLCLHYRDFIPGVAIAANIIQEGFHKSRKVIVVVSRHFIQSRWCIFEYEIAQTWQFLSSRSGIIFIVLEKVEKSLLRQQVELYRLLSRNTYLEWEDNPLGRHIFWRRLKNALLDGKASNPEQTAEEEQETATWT
In words: Inhibition of TLR4 in BALB/c mouse BMDM assessed as downregulation of LPS-stimulated IL-6 level at 5 ug/ml preincubated for 18 hrs followed by LPS challenge measured after 24 hrs by ELISA relative to control. In short, it runs like this:
as §1

Experiment [6] concerns the target T3, Toll-like receptor 4 (Mus musculus). In words: Inhibition of TLR4 in BALB/c mouse BMDM assessed as downregulation of LPS-stimulated IL-12p40 level at 5 ug/ml preincubated for 18 hrs followed by LPS challenge measured after 24 hrs by ELISA relative to control. In short, it runs like this:
as §1

Activity calls are given as the source filed them. No rule for the calls is given here.

Consider `Cc1ccc(CS(=O)(=O)CCN2CCCC2)cc1`, for which the inhibition entry in experiment [1] and in experiment [2] was “inactive” in each case. Also, the inhibition entry (at TLR2/TLR6 (Mus musculus) [3]; at TLR2/TLR6 (Mus musculus) [4]; in experiment [5]; in experiment [6]) was “Active” in each case.
For `CN(C)CCNS(=O)(=O)Cc1ccc(Br)cc1`, the inhibition entry (in experiment [1]; in experiment [2]; on TLR2/TLR6 (Mus musculus) [3]; at TLR2/TLR6 (Mus musculus) [4]; in experiment [5]; in experiment [6]) was “inactive” throughout.
On to `O=S(=O)(CCN1CCOCC1)NCc1ccc(F)cc1`, for which the inhibition result (in experiment [1]; in experiment [2]; at TLR2/TLR6 (Mus musculus) [3]; in experiment [5]) was “Active” throughout. Moreover, the inhibition entry (on TLR2/TLR6 (Mus musculus) [4]; in experiment [6]) was “inactive” each time.
As for `CN(C)CCCNC(=O)Cc1ccccc1`, the inhibition entry (in experiment [1]; in experiment [2]; at TLR2/TLR6 (Mus musculus) [3]; at TLR2/TLR6 (Mus musculus) [4]; in experiment [5]; in experiment [6]) was “inactive” each time.
On to `COc1ccc2c(CS(=O)(=O)NCCN3CCOCC3)cc(=O)oc2c1`, for which the inhibition entry (in experiment [1]; in experiment [2]; at TLR2/TLR6 (Mus musculus) [3]; in experiment [5]) was “inactive” each time. Also, the inhibition result (on TLR2/TLR6 (Mus musculus) [4]; in experiment [6]) was “Active” in each case.
As to `O=S(=O)(Cc1ccc(F)cc1)NCCN1CCCC1`, the inhibition entry (in experiment [1]; in experiment [2]; at TLR2/TLR6 (Mus musculus) [3]; on TLR2/TLR6 (Mus musculus) [4]; in experiment [5]; in experiment [6]) was “inactive” each time.
For `CN(C)CCS(=O)(=O)NCc1ccc(Br)cc1`, the inhibition entry (in experiment [1]; in experiment [2]; on TLR2/TLR6 (Mus musculus) [3]; at TLR2/TLR6 (Mus musculus) [4]; in experiment [5]; in experiment [6]) was “inactive” each time.
On to `O=S(=O)(CCN1CCCC1)NCc1ccc(F)cc1`, for which the inhibition result in experiment [1], in experiment [2] and in experiment [5] was “Active” throughout. Further, the inhibition result (on TLR2/TLR6 (Mus musculus) [3]; on TLR2/TLR6 (Mus musculus) [4]; in experiment [6]) was “inactive” each time.
Take `Cc1ccc(CP(=O)(O)OCCN(C)C)cc1`: the inhibition result (in experiment [1]; in experiment [2]; on TLR2/TLR6 (Mus musculus) [3]; at TLR2/TLR6 (Mus musculus) [4]; in experiment [5]; in experiment [6]) was “inactive” throughout.
Take `Cc1ccc(CS(=O)(=O)NCCN(C)C)cc1`: the inhibition result (in experiment [1]; in experiment [2]; at TLR2/TLR6 (Mus musculus) [3]; at TLR2/TLR6 (Mus musculus) [4]; in experiment [5]; in experiment [6]) was “inactive” throughout.
Turning to `COc1ccc2c(CS(=O)(=O)NCCN3CCCC3)cc(=O)oc2c1`, the inhibition entry (in experiment [1]; in experiment [2]; on TLR2/TLR6 (Mus musculus) [3]; in experiment [5]) was “inactive” in each case. Moreover, the inhibition result (on TLR2/TLR6 (Mus musculus) [4]; in experiment [6]) was “Active” in each case.
With `CC[C@H](C)NCCS(=O)(=O)c1ccccc1`, the inhibition entry (in experiment [1]; in experiment [2]; at TLR2/TLR6 (Mus musculus) [3]; at TLR2/TLR6 (Mus musculus) [4]; in experiment [5]; in experiment [6]) was “inactive” throughout.
As to `CN(C)CCOP(=O)(O)Cc1ccc(Br)cc1`, the inhibition entry (in experiment [1]; in experiment [2]; on TLR2/TLR6 (Mus musculus) [3]; at TLR2/TLR6 (Mus musculus) [4]; in experiment [5]; in experiment [6]) was “inactive” throughout.
For `O=[N+]([O-])c1ccc(CS(=O)(=O)NCCN2CCCC2)cc1`, the inhibition result (in experiment [1]; in experiment [2]; at TLR2/TLR6 (Mus musculus) [3]; on TLR2/TLR6 (Mus musculus) [4]; in experiment [5]; in experiment [6]) was “inactive” throughout.
In the case of `CN(C)CCNCCS(=O)(=O)c1ccccc1`, the inhibition result (in experiment [1]; in experiment [2]; on TLR2/TLR6 (Mus musculus) [3]; on TLR2/TLR6 (Mus musculus) [4]; in experiment [5]; in experiment [6]) was “inactive” in each case.
Turning to `CN(C)CCOP(=O)(O)Cc1ccc([N+](=O)[O-])cc1`, the inhibition result (in experiment [1]; in experiment [2]; on TLR2/TLR6 (Mus musculus) [3]; at TLR2/TLR6 (Mus musculus) [4]; in experiment [5]; in experiment [6]) was “inactive” throughout.
Take `CC[C@H](C)NCCS(=O)(=O)Cc1ccc(Br)cc1`: the inhibition result (in experiment [1]; in experiment [2]; at TLR2/TLR6 (Mus musculus) [3]; in experiment [5]; in experiment [6]) was “inactive” in each case. Also, the inhibition result at TLR2/TLR6 (Mus musculus) [4] was “Active”.
As for `O=S(=O)(CCN1CCCC1)Nc1ccc(F)cc1`, the inhibition entry (in experiment [1]; in experiment [2]; on TLR2/TLR6 (Mus musculus) [3]; at TLR2/TLR6 (Mus musculus) [4]; in experiment [5]) was “inactive” each time. In experiment [6], the inhibition entry was “Active”.
